The test deals with Muscarinic acetylcholine receptor M2 (Rattus norvegicus) (UniProt P10980). Briefly: rat M2 positive allosteric modulation check – CHO cells, calcium flux, selectivity assay for M5 PAM discovery project (AID 651929). In short, it runs like this: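 Test system: CHO-K1 cells expressing M2 receptor coupled to Gqi5 chimera; medium: pH 7.4 buffer containing probenecid; also added: EC20 acetylcholine; schedule: 1.5 min compound, 50 s agonist, 25 °C; technique: intracellular calcium response; read-out: % of maximal acetylcholine response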
Muscarinic acetylcholine receptor M2 (Rattus norvegicus), sequence (P10980 whole entry, looked up): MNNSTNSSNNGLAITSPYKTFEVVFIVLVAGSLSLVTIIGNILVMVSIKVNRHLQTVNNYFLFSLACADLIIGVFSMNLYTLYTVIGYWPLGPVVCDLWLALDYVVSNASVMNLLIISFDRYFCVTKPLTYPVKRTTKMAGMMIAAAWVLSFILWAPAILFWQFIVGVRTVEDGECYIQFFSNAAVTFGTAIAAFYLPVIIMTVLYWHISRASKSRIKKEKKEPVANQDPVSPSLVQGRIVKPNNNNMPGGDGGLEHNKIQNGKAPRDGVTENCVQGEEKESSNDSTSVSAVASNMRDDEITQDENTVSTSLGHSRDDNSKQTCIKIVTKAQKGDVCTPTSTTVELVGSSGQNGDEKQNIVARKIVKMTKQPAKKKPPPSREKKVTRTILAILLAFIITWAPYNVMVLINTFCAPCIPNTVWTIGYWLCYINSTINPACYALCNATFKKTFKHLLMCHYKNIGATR

Calls of active or inactive are those of the source. How the calls were made is not given here.

Turning to `O=C1C(=O)N(CCOc2ccccc2)c2ccc(OC(F)(F)F)cc21`, the result was inactive.

The record behind these values is PubChem BioAssay AID651929 (Vanderbilt Specialized Chemistry Center, 2012).
